According to ChEMBL document CHEMBL2150974 (J Med Chem, 2012):
pIC50: −log10 of the molar value. Active and inactive are the calls of the source. The calls are words filed in the database; no cut-off is given here.

Experiments:
[1] = molecular target: Serine/threonine-protein kinase PLK1 (Homo sapiens) (UniProt P53350); assay: Inhibition of PLK1 at 10 uM
[2] = molecular target: Proto-oncogene tyrosine-protein kinase Src (Homo sapiens) (UniProt P12931); assay: Inhibition of SRC at 10 uM
[3] = molecular target: Focal adhesion kinase 1 (Homo sapiens) (UniProt Q05397); assay: Inhibition of FAK at 10 uM
[4] = molecular target: Insulin-like growth factor 1 receptor (Homo sapiens) (UniProt P08069); assay: Inhibition of IGF1R at 10 uM
[5] = molecular target: Vascular endothelial growth factor receptor 2 (Homo sapiens) (UniProt P35968); assay: Inhibition of VEGFR2 at 10 uM
[6] = molecular target: Hepatocyte growth factor receptor (Homo sapiens) (UniProt P08581); assay: Inhibition of MET at 10 uM
[7] = molecular target: RAC-alpha serine/threonine-protein kinase (Homo sapiens) (UniProt P31749); assay: Inhibition of AKT1 at 10 uM
[8] = molecular target: Aurora kinase B (Homo sapiens) (UniProt Q96GD4); assay: Inhibition of AuroraB at 10 uM
[9] = molecular target: T1, Serine/threonine-protein kinase PLK4 (Homo sapiens) (UniProt O00444); assay: Inhibition of SAK at 10 uM
T1 sequence (whole entry): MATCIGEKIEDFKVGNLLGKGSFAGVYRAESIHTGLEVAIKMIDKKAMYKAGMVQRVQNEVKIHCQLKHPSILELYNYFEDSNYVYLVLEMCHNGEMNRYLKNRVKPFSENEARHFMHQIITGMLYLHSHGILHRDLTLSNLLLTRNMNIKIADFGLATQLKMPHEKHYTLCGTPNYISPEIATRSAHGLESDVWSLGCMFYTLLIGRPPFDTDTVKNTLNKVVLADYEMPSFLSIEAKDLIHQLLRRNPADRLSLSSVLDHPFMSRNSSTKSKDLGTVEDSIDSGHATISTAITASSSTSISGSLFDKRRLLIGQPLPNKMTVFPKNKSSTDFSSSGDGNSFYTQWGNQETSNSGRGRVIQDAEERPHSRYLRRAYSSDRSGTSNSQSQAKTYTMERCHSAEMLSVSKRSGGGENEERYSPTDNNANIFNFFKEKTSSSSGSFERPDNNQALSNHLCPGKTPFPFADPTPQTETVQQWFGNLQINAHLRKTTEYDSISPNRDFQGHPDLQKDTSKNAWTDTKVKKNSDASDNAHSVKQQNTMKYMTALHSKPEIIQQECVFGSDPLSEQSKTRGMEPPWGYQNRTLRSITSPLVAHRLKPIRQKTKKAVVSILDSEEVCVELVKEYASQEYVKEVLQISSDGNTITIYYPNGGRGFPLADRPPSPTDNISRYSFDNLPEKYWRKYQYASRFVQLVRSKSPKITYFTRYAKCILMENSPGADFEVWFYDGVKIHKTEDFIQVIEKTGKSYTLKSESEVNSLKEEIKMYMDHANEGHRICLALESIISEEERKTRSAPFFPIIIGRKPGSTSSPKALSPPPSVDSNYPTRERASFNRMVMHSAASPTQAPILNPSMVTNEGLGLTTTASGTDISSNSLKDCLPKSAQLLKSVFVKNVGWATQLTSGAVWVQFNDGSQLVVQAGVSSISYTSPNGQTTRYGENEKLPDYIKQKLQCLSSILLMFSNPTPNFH

[10] = molecular target: BDNF/NT-3 growth factors receptor (Homo sapiens) (UniProt Q16620); assay: Inhibition of TRKB at 10 uM
[11] = molecular target: Insulin receptor (Homo sapiens) (UniProt P06213); assay: Inhibition of INSR at 10 uM
[12] = molecular target: Serine/threonine-protein kinase N1 (Homo sapiens) (UniProt Q16512); assay: Inhibition of PRK1 at 10 uM
[13] = molecular target: Tyrosine-protein kinase receptor UFO (Homo sapiens) (UniProt P30530); assay: Inhibition of AXL at 10 uM
[14] = molecular target: T2, NUAK family SNF1-like kinase 1 (Homo sapiens) (UniProt O60285); assay: Inhibition of ARK5 at 10 uM
T2 sequence (whole entry): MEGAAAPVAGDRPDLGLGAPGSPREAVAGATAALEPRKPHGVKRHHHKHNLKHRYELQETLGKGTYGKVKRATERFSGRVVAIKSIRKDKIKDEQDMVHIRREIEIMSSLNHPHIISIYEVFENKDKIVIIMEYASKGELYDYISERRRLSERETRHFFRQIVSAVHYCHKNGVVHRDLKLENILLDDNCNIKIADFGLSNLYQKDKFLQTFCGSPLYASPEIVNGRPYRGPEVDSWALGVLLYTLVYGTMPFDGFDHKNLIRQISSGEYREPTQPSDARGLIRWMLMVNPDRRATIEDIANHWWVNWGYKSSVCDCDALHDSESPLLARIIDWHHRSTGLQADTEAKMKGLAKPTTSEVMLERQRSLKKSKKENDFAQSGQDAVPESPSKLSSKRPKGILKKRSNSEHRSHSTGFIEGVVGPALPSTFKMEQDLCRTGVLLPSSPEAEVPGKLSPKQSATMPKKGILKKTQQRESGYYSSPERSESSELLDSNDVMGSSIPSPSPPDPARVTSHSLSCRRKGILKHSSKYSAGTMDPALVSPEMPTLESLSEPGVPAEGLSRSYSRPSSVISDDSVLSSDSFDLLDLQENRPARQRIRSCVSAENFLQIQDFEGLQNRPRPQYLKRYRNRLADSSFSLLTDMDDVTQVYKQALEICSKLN

[15] = molecular target: T3, Mitogen-activated protein kinase 14 (Homo sapiens, UniProt Q16539); assay: Inhibition of p38alpha at 10 uM by immunosorbent based kinase assay
[16] = molecular target: Casein kinase II subunit alpha (Homo sapiens) (UniProt P68400); assay: Inhibition of CK2alpha1 at 10 uM
[17] = tested on: Serine/threonine-protein kinase B-raf (Homo sapiens), P15056 [V600E]; assay: Inhibition of BRAF V600E mutant at 10 uM
[18] = molecular target: T3, Mitogen-activated protein kinase 14; assay: Inhibition of p38alpha by immunosorbent based kinase assay
[19] = molecular target: T3, Mitogen-activated protein kinase 14; assay: Inhibition of p38alpha-dependent TNFalpha production in human whole blood at 100 uM
Outline: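 Freshly drawn human whole blood, used diluted so that serum albumin and other plasma proteins are present; inhibition of TNF-α release from the blood's immune cells measured.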

[20] = molecular target: T3, Mitogen-activated protein kinase 14; assay: Inhibition of p38alpha-dependent TNFalpha production in human whole blood

Chain of Insulin receptor (Homo sapiens) (P06213 28-758 limits assumed): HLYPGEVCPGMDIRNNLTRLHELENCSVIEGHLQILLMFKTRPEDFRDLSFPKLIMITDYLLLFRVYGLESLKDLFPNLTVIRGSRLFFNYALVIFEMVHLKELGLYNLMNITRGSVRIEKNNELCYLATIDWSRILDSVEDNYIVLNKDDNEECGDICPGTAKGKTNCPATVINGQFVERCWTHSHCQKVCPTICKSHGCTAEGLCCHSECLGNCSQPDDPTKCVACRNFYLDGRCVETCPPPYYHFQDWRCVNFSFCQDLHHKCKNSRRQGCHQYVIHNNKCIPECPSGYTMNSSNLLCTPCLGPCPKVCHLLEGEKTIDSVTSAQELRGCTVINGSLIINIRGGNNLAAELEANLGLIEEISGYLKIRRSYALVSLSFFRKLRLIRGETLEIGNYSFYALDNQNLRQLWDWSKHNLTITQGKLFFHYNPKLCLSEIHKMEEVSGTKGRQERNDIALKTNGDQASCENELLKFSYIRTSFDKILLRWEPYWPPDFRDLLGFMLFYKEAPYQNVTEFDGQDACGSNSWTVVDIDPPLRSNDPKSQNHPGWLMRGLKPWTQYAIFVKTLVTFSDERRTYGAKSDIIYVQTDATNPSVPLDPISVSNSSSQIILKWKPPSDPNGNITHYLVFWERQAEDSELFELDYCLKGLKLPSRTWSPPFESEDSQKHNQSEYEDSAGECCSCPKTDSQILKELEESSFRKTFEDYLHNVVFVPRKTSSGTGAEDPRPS
Chain of Insulin receptor (Homo sapiens) (P06213 763-1382 limits assumed): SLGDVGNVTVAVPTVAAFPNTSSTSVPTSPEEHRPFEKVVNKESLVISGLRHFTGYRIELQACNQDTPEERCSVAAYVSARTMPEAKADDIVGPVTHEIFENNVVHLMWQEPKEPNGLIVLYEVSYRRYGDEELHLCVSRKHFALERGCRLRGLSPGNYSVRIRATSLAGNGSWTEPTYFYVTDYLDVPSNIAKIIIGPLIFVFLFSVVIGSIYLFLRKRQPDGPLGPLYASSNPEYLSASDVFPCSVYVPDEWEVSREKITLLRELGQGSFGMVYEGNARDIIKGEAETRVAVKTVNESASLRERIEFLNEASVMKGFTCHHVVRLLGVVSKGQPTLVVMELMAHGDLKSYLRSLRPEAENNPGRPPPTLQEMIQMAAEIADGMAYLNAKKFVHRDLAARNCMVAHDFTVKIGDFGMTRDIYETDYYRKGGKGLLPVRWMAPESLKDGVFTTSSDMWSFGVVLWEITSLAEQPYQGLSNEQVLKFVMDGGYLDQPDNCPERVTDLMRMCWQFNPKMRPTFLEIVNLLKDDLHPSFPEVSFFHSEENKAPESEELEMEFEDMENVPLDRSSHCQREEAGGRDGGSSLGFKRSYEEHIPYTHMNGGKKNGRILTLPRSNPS
Chain of Serine/threonine-protein kinase PLK1 (Homo sapiens) (P53350 whole entry): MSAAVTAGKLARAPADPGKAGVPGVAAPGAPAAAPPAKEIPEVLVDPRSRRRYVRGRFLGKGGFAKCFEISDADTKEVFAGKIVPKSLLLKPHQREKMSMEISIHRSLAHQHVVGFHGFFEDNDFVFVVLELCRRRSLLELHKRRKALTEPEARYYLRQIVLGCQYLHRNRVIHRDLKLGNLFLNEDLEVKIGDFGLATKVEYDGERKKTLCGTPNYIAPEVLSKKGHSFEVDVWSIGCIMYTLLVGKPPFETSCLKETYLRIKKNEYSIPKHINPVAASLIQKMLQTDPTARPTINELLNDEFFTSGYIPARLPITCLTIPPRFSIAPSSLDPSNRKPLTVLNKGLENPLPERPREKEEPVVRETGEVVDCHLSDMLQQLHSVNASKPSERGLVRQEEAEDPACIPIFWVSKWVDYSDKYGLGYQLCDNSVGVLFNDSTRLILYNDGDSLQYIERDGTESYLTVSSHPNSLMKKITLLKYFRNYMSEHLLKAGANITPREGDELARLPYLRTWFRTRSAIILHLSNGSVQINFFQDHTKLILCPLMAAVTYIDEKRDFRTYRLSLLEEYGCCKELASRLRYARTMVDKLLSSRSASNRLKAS
Chain of Insulin-like growth factor 1 receptor (Homo sapiens) (P08069 31-736 limits assumed): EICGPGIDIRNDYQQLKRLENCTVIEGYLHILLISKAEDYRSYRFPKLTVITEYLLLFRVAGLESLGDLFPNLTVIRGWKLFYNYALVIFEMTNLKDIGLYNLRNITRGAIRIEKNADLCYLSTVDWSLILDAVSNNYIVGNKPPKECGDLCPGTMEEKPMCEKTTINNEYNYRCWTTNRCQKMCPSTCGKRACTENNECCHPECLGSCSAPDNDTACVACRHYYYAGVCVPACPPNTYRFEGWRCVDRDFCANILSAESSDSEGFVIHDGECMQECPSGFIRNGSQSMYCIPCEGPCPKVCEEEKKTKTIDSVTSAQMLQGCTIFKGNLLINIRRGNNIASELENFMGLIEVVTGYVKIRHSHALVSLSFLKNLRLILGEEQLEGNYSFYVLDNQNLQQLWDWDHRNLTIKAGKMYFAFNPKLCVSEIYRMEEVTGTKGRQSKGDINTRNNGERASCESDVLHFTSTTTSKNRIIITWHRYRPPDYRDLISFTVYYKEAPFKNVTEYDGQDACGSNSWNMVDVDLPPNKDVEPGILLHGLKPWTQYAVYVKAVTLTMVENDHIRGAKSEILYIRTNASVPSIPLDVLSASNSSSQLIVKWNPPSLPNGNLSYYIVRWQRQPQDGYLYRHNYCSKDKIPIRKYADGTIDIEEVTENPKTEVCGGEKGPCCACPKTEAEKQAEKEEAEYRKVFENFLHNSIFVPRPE
Chain of Insulin-like growth factor 1 receptor (Homo sapiens) (P08069 741-1367 limits assumed): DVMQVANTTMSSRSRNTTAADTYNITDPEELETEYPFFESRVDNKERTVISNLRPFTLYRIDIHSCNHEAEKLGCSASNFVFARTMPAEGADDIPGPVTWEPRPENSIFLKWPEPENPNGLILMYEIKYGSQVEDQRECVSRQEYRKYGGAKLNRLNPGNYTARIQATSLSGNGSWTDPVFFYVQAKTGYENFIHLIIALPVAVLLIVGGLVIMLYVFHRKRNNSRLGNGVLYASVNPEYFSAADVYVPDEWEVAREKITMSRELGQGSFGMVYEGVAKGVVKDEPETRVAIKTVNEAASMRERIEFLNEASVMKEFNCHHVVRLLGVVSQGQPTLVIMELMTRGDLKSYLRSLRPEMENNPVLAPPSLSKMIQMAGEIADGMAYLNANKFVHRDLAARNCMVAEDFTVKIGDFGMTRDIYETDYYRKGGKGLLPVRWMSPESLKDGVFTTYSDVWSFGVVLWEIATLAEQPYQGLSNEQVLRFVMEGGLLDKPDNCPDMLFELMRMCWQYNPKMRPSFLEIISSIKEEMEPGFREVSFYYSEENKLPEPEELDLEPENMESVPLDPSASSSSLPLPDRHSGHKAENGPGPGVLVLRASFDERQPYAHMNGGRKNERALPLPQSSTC
Chain of Hepatocyte growth factor receptor (Homo sapiens) (P08581 whole entry): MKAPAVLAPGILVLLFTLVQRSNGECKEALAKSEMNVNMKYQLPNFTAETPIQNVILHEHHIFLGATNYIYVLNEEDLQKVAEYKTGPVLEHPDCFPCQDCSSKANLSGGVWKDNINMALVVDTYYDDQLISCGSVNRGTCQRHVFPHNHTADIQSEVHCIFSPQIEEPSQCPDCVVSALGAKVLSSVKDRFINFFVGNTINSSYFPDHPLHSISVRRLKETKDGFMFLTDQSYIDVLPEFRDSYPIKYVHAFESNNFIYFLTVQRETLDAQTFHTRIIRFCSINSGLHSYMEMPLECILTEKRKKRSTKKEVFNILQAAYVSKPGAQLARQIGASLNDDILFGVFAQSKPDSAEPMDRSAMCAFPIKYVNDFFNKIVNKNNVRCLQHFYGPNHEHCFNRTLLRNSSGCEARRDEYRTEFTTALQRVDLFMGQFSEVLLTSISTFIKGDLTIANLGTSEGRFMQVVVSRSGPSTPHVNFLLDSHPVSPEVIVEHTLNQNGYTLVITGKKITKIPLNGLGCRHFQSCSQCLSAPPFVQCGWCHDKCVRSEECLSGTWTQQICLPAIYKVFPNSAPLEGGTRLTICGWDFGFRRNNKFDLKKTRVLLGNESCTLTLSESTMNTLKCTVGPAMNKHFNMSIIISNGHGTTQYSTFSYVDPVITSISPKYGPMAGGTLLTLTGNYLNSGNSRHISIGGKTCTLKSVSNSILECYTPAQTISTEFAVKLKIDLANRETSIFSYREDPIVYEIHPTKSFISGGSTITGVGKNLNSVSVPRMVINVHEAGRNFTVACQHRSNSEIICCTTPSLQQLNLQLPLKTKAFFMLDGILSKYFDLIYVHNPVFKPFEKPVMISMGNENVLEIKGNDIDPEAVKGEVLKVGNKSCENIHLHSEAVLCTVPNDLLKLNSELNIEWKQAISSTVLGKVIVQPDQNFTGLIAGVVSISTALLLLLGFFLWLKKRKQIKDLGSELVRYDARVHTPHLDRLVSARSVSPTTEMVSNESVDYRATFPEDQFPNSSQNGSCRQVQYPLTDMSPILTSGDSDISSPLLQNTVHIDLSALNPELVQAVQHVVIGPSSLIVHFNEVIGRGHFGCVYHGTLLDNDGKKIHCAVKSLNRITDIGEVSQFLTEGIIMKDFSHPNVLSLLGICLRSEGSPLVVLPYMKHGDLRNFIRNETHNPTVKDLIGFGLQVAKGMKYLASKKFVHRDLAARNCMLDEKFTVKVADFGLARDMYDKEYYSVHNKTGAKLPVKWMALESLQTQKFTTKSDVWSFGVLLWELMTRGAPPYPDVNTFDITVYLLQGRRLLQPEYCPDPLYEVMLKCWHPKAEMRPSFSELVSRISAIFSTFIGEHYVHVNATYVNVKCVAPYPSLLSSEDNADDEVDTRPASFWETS
Chain of Aurora kinase B (Homo sapiens) (Q96GD4 whole entry): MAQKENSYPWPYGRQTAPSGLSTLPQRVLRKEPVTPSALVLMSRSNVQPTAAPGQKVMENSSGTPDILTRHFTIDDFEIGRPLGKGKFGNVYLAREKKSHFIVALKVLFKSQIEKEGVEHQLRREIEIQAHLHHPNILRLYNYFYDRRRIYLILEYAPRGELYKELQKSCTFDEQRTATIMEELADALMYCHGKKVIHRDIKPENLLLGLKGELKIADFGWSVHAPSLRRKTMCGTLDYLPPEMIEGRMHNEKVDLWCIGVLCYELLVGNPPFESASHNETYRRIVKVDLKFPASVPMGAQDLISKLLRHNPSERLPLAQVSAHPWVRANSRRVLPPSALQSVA

SMILES	inhibition [1]	inhibition [2]	inhibition [3]	inhibition [4]	inhibition [5]	inhibition [6]	inhibition [7]	inhibition [8]	inhibition [9]	inhibition [10]	inhibition [11]	inhibition [12]	inhibition [13]	inhibition [14]	inhibition [15]	inhibition [16]	inhibition [17]	pIC50 [18]	inhibition [19]	pIC50 [20]
COc1ccc2ccc3cc(Nc4ccc(F)cc4F)ccc3c(=O)c2c1	inactive	inactive	inactive	inactive	inactive	inactive	inactive	inactive	inactive	inactive	inactive	inactive	inactive	inactive	21%	inactive	inactive	–	–	–
CC1(C)OC[C@H](COc2cccc3c2CCc2cc(Nc4ccc(F)cc4F)ccc2C3=O)O1	inactive	inactive	inactive	inactive	inactive	inactive	inactive	inactive	inactive	inactive	inactive	inactive	inactive	inactive	–	inactive	inactive	6.36	40%	–
COc1cccc2c1CCc1cc(Nc3ccccc3N)ccc1C2=O	inactive	inactive	inactive	inactive	inactive	inactive	inactive	inactive	inactive	inactive	inactive	inactive	inactive	inactive	–	inactive	inactive	7.10	–	4.28
COc1ccc2c(c1)C(=O)c1ccc(Nc3ccc(F)cc3C)cc1CC2	inactive	inactive	inactive	inactive	inactive	inactive	inactive	inactive	inactive	inactive	inactive	inactive	inactive	inactive	–	inactive	inactive	7.22	–	5.41
Nc1ccccc1Nc1ccc2c(c1)CCc1c(OC[C@H](O)CO)cccc1C2=O	inactive	inactive	inactive	inactive	inactive	inactive	inactive	inactive	inactive	inactive	inactive	inactive	inactive	inactive	–	inactive	inactive	7.40	–	4.10
COc1ccc2c(c1)C(=O)c1ccc(Nc3ccc(F)c(C)c3)cc1CC2	inactive	inactive	inactive	inactive	inactive	inactive	inactive	inactive	inactive	inactive	inactive	inactive	inactive	inactive	–	inactive	inactive	7.40	–	5.72
COc1ccc2c(c1)C(=O)c1ccc(-c3ccccc3)cc1CC2	inactive	inactive	inactive	inactive	inactive	inactive	inactive	inactive	inactive	inactive	inactive	inactive	inactive	inactive	32%	inactive	inactive	–	–	–
